Among the data in ChEMBL document CHEMBL4513216, “Probing the Open Global Health Chemical Diversity Library for Multistage-Active Starting Points for Next-Generation Antimalarials” (ACS Infect Dis, 2020) are cytotoxicity values, retold here.

The structures appear in SMILES notation.

The nature of the data set: Toxicity liver stage against HepG2, at 10uM. It counts as cell-based. On the set-up: test concentration 10 uM, cell line HepG2-A16-CD81EGFP. Particulars: human, HepG2-A16-CD81EGFP cells; read-out: INHIBITION
Put shortly:
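Uninfected HepG2-A16-CD81EGFP cells, 3 × 10^3 per well, 1536-well, plated on prespotted compound at 10 μM final, parasite-free screening media added to match infected plates; puromycin 10 μM positive, DMSO 0.5% negative; run in parallel with 48 h PbLuc assay at 37 °C, 5% CO2; viability by CellTiter-Glo luminescence, normalized to controls.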
For the molecule `O=C(NC1CCCN(c2ncccn2)C1)c1cn2ccccc2n1` (centres undefined), the cytotoxicity at 10 µM is -4.38%.
Consider `Cc1nc(Cn2nc(C3CCNCC3)n(Cc3ccccc3)c2=O)no1`, for which the cytotoxicity at 10 µM is -19.3%.
Regarding `Cc1cccc(C(=O)N(C)C2CCN(c3ccccn3)CC2)c1C`, the cytotoxicity at 10 µM was 1.84%.
For `Cc1noc(C)c1CN1CCn2c(CN3CCN(C)CC3)cnc2C1`, the cytotoxicity at 10 µM turned out to be 8.98%.
The value for `O=C(NCC1CC1)c1cc2c(s1)CCN2C(=O)c1ccc(F)cc1` was 2.55%; that for `CCn1nc(CC(C)C)cc1C(=O)N1CCCOC(CN2CCCC2)C1` (centres undefined) was -7.66%; that for `Cc1n[nH]cc1CNC(=O)[C@H]1CCCCN1C(=O)OC(C)(C)C` was -0.311%.
The value for `COc1ccc(CNC(C)c2ccc(Cl)c(Cl)c2)c(OC)c1OC` (centres undefined) was 14.2%.
For the molecule `COc1ccccc1[C@@H]1CN(CC(=O)N2CCCCC2)C[C@H]1C(=O)O`, the cytotoxicity at 10 µM is -2.82%.
Regarding `CO[C@H]1CN(Cc2ccccc2F)[C@@H]2CCCO[C@H]12`, the cytotoxicity at 10 µM is -0.0925%.
To `COc1cc(C2Nc3cc(Cl)ccc3C3=NCCN32)cc(OC)c1OC` (centres undefined) belongs -24.8%.
To `Fc1ccc(CNCc2nnc3n2CC(C(F)(F)F)CC3)cc1` (centres undefined) belongs 6.71%; to `Cc1noc([C@]23COC[C@H]2CN(C(=O)C2CCOCC2)C3)n1`, 9.46%; to `Cc1ncsc1CN(Cc1ccccc1)Cc1ccncc1`, -4.45%.
`CC(C)N1CCC(N2CCCC(C(=O)NCC3(C)COC3)C2)CC1` (centres undefined): the cytotoxicity at 10 µM is -5.62%.
To `CNC(=O)c1ccc(C2CN(C(=O)c3c[nH]nc3C)CCO2)nc1` (centres undefined) belongs -19.3%.
Consider `CC(=O)NC1CCN(c2nc(N(C)C)nc3c2CCN(C(C)=O)C3)CC1`, for which the cytotoxicity at 10 µM stood at 0.541%.
`CCCC(=O)N(C)c1cccc2ncccc12`: the cytotoxicity at 10 µM is 3.94%.
With `CCc1nc2n(n1)CC(NCC(=O)Nc1oc(C)c(C)c1C#N)CC2` (centres undefined), the cytotoxicity at 10 µM is -8.84%.
The value for `O=C(c1ccnnc1)N1CCc2ncnc(C3CCOC3)c2CC1` (centres undefined) was -77.5%; that for `CC(=O)c1cccc(C(=O)N2C[C@@H](CN3CCCCCC3)[C@@H](CO)C2)c1` was 3.32%.
For the molecule `Cc1nccc(N2CCN(C3CCOCC3)CC(C(=O)N(C)C)C2)n1` (centres undefined), the cytotoxicity at 10 µM amounted to 2.12%.
As for `O=C(NC1CC1)c1ccccc1NCc1cn2cccnc2n1`, the cytotoxicity at 10 µM is 5.38%.
For `CS(=O)(=O)NCc1nnc2n1CCN(Cc1cccs1)CC2`, the cytotoxicity at 10 µM is -71.7%.
With `O=C(NC1CC1)[C@H]1CC[C@@H]2[C@@H](CCN2CCOCc2ccccc2)O1`, the cytotoxicity at 10 µM is -115%.
Regarding `COc1ccc(CC2CN(C(=O)c3coc(C)n3)CCO2)cc1` (centres undefined), the cytotoxicity at 10 µM is 3.8%.
Turning to `CCc1cnc(CN(C(C)=O)C2CCN(CCc3ccccc3)C2)o1` (centres undefined), the cytotoxicity at 10 µM is -8.17%.
`CC(C)(CO)CCCNC(=O)NC1(c2cccc(F)c2)CC1`: the cytotoxicity at 10 µM is -4.86%.
The value for `Cc1ccc(C(=O)N2C[C@@H]3CCCO[C@@H]3[C@H](N3CCOCC3)C2)cn1` was -3.4%; that for `Nc1nc(N)c2c(n1)OC1(CCN(Cc3nccs3)C1)C2` (centres undefined) was 0.861%; that for `CC(C)Cc1nc(CCn2cncn2)n(-c2ccc3c(c2)OCCO3)n1` was 12.5%.
Take `Cc1cc(C)cc(OCn2ccc(C(=O)O)n2)c1`: the cytotoxicity at 10 µM amounted to 6.06%.
`CN(C)CC(=O)N1Cc2nc(C(=O)N3CCCN(C)CC3)oc2C1`: the cytotoxicity at 10 µM is -105%.
As for `CC(C)c1ccc(CCC(=O)N2CCOCC2c2ncon2)cc1` (centres undefined), the cytotoxicity at 10 µM was -4.56%.
Turning to `O=C(c1ccnnc1)N1CCN2C[C@H](Oc3cccc(F)c3)C[C@H]2C1`, the cytotoxicity at 10 µM is -1.96%.
Regarding `CSCc1nc(CNC(=O)c2cnn(C(C)C)c2)cs1`, the cytotoxicity at 10 µM came to 1.98%.
For `Cc1cccc(C(C)C)c1NC(=O)NCCN(C(C)C)C(C)C`, the cytotoxicity at 10 µM was -8.98%.
As for `O=C(NCCN1CCNC1=O)c1cnc(-c2cccnc2)nc1`, the cytotoxicity at 10 µM was -0.885%.
Take `O=C(C1CCOCC1)N1CCO[C@@H]2[C@@H](OCc3ccncc3)CC[C@@H]21`: the cytotoxicity at 10 µM came to 8.5%.
With `CCN1CCC(NC(=O)CN2CCCCC2Cn2cncn2)CC1` (centres undefined), the cytotoxicity at 10 µM stood at 3.27%.
As for `COC(=O)c1cccc(C(=O)NCc2ccco2)n1`, the cytotoxicity at 10 µM was found to be 7.44%.
To `c1nn(C2CCCCC2)cc1-c1cncn1CCCN1CCCCC1` belongs 2.37%; to `O=C(Nc1cccnc1)C1CN(C(=O)c2ccc3c(c2)OCO3)C1`, -11.7%; to `O=C(Nc1ccccc1OCCc1ccccn1)N1CCOCC1`, 3.18%.
Take `CNC(=O)c1cc2c(nc1NCC1CC1)CCN(S(C)(=O)=O)CC2`: the cytotoxicity at 10 µM is 5.57%.
With `CCS(=O)(=O)c1ccc2oc([C@H]3CCN(Cc4cccnc4)C3)nc2c1`, the cytotoxicity at 10 µM was 19.7%.
The value for `CC(C)c1nc(CN(C)C(=O)c2ccc(CN3CCCCC3)cc2)cs1` was -6.1%.
For `Cc1nc(Nc2ncccn2)cc(C2CN(C(=O)c3cccnc3)C2)n1`, the cytotoxicity at 10 µM was determined as 4.42%.
The value for `COCCN(CCN(C)C)C(=O)NC1CC1` was -1.78%; that for `CN1CCN(c2ncccn2)CC(C(=O)N(C)C)C1` (centres undefined) was 0.651%; that for `Cc1ccc(C2(CN3CCN(c4ncccn4)CC3)CCNCC2)nc1` was -10.1%.
In the case of `CN(CC(=O)N1CC(C)(C)[C@](O)(C2CC2)C1)Cc1ccncc1`, the cytotoxicity at 10 µM is -44.1%.
For the molecule `Cc1cnn(C2CN(CC(O)Cn3cccn3)C2)c1` (centres undefined), the cytotoxicity at 10 µM came to 9.12%.
As to `Cc1cc(O)c(OCC(=O)Nc2nccs2)cn1`, the cytotoxicity at 10 µM is 4.07%.
`COc1ncc(Cl)c(NCc2ccc(C(=O)N(C)C)cc2)n1`: the cytotoxicity at 10 µM is 9.95%.
`Cc1nc(C2CCN(C(=O)c3cnc(N(C)C)nc3)CC2)c2sccn12`: the cytotoxicity at 10 µM was -4.5%.
Consider `CCOC(=O)c1ccccc1NC(=O)CN(C)Cc1ccccc1Cl`, for which the cytotoxicity at 10 µM was -5.65%.
In the case of `CO[C@@H]1CCN(C(=O)c2ccsc2)[C@@H]2CN(CC3CC3)C[C@@H]21`, the cytotoxicity at 10 µM was -3.1%.
Consider `Nc1nc2c(c3c1C(=O)NC3=O)CCCC2`, for which the cytotoxicity at 10 µM stood at 10.2%.
Regarding `Cc1nc(Nc2nnc(C)s2)cc(C2CCCN2C(C)C)n1` (centres undefined), the cytotoxicity at 10 µM is -23.9%.
For the molecule `O=C(O)C1(n2ccc(-c3ccco3)n2)CCN(Cc2ccsc2)CC1`, the cytotoxicity at 10 µM is -129%.
With `CN(C)C(=O)[C@H]1CO[C@H]2CCN(c3ncc(F)cn3)C[C@H]2C1`, the cytotoxicity at 10 µM turned out to be 7.75%.
With `COc1cccc(C2(C(=O)NC3CCc4nccn4C3)CCCC2)c1` (centres undefined), the cytotoxicity at 10 µM stood at 2.74%.
For `O=c1c(-c2ccnc(NC3CCCCC3)n2)cnc2sc(Cl)cn12`, the cytotoxicity at 10 µM was -6.22%.
To `CNc1nc(CNC(=O)Nc2cccc(F)c2C)cs1` belongs -5.43%; to `O=C(CCOc1cccc(F)c1)N1CCCC(n2cncn2)C1` (centres undefined), -0.192%; to `Cc1nnn2c1COCC(CNC(=O)c1ccc3[nH]ccc3c1)C2` (centres undefined), -10.7%.
On to `CCOc1ccc(NC(=O)C2OC(c3cccs3)=NN2C(C)=O)cc1` (centres undefined), for which the cytotoxicity at 10 µM came out at 4.77%.
On to `Cc1ccc(CCNC(=O)Cn2nc(C)n(Cc3ccccc3)c2=O)s1`, for which the cytotoxicity at 10 µM was -3.66%.
As for `COCCN1CC[C@H]2OCC[C@@H](C(=O)Nc3cccnc3)[C@@H]2C1`, the cytotoxicity at 10 µM turned out to be 4.81%.
As to `CCC(CO)N(Cc1ccco1)C(=O)c1sccc1NC(C)=O` (centres undefined), the cytotoxicity at 10 µM was 3.36%.
As to `CCN(CC(F)(F)F)C(=O)C1CCCN(Cc2ccno2)C1` (centres undefined), the cytotoxicity at 10 µM is -2.33%.
Consider `COCCN(CCC#N)S(=O)(=O)c1ccc(F)cc1Cl`, for which the cytotoxicity at 10 µM is 2.13%.
On to `COc1ccc(CC(C)(O)CNC(=O)Cc2ccc(F)cc2)cc1` (centres undefined), for which the cytotoxicity at 10 µM was 3.91%.
Regarding `Cc1ccccc1CN1C[C@@H](CN(C)CCO)[C@@H](CO)C1`, the cytotoxicity at 10 µM is -1.03%.
For `CN(C)Cc1nn(C)c2c1CCN(C(=O)CC1CC1)C2`, the cytotoxicity at 10 µM was -3.86%.
For `CC(C)=CCN1CCN(C(=O)c2cc(C(C)C)on2)[C@H]2CS(=O)(=O)C[C@H]21`, the cytotoxicity at 10 µM is 3.54%.
As to `CC(C)CN1CCN(C(=O)Nc2cc(C(F)(F)F)c[nH]c2=O)CC1`, the cytotoxicity at 10 µM was -3.43%.
With `O=C(c1ccc[nH]1)N1CCC2(CC1)C(=O)Nc1ccccc12`, the cytotoxicity at 10 µM was determined as 2.09%.
The value for `COc1cc(NC(=O)c2cc(C)sc2C)c(C(=O)N(C)C)cc1OC` was -10.6%; that for `NC(=O)C1CNCCN1C(=O)COc1ccccc1` (centres undefined) was 1.6%; that for `Cc1cncc(C(=O)N2CCC3(CCCN(c4nncs4)C3)C2)c1` (centres undefined) was -99.4%.
For `CC(C)n1[nH]c(=O)c2c1NC(=O)CSC2C1CCCCC1` (centres undefined), the cytotoxicity at 10 µM is -4.56%.
Regarding `CN(CC1COc2ccccc2O1)C(=O)NCCCn1cncn1` (centres undefined), the cytotoxicity at 10 µM is -0.884%.
The value for `Cc1nn(-c2ccc(C(=O)O)cc2)c2c1C(CC(C)C)SCC(=O)N2` (centres undefined) was -2.43%.
Take `Cc1ccc(C(=O)NCCCS(C)(=O)=O)c(=O)[nH]1`: the cytotoxicity at 10 µM is -7.6%.
Consider `CN1CCO[C@@H]2CN(C(=O)c3ccc4ncccc4c3)CC[C@@H]2C1`, for which the cytotoxicity at 10 µM is -112%.
For the molecule `Fc1cccc2ncnc(NCC3(N4CCOCC4)CCSC3)c12` (centres undefined), the cytotoxicity at 10 µM is 50.6%.
Regarding `Cc1cccc(NC(=O)[C@@H]2CCCN2CC(=O)N2CCCCCC2)n1`, the cytotoxicity at 10 µM amounted to 20.3%.
`COc1c(C)cnc(CNC(=O)CCc2nc3ccccc3[nH]2)c1C`: the cytotoxicity at 10 µM was -5.27%.
Consider `CCN1C[C@H]2C3(CCN(S(C)(=O)=O)CC3)CC[C@@]2(C(=O)N(C)C)C1`, for which the cytotoxicity at 10 µM was -107%.
On to `CN(C)C(=O)[C@H]1C[C@H]2CN(CCc3ccccc3)C[C@@H]1O2`, for which the cytotoxicity at 10 µM was -94.2%.
Consider `CCc1nc(CN2CCCN(c3ncnc4ccccc34)CC2)no1`, for which the cytotoxicity at 10 µM is 43.6%.
The value for `Cn1ncc(Cl)c1C(=O)N1CCC(c2nnsc2S(C)(=O)=O)CC1` was -4.7%.
